Results from ChEMBL document CHEMBL1149168, “Discovery and evaluation of potent P1 aryl heterocycle-based thrombin inhibitors” (J Med Chem, 2004).

System: not listed separately
Assay: Half life of compound in dog following oral administration
Format: ADME, organism-based, Canis lupus familiaris
Conditions: in vivo
How it was run: (§1)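 Male beagle dogs (10–12 kg), fasted overnight, were given the inhibitor orally at the stated mg/kg as a solution or suspension in 0.5% methocel. Plasma was stored at –20 °C until HPLC analysis.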

Compound	half-life
N[C@@H](C(=O)N1CCC[C@H]1C(=O)NCc1cc(Cl)ccc1Cl)C(c1ccccc1)c1ccccc1	1.67 h

System: not listed separately
Assay: Half-life of compound in dog following p.o. administration of 0.9 mg/kg
Format: ADME, organism-based, Canis lupus familiaris
Set-up: dose 0.9 mg/kg, route oral
Conditions: in vivo, po
How it was run: as §1

Compound	half-life
Cc1ccc(-n2cncn2)c(CNC(=O)CN2C=CN=C(NCC(F)(F)c3ccccn3)C2)c1	1.2 h

System: not listed separately
Assay: Maximum plasma concentration of compound in dog following p.o. administration of 1 mg/kg
Format: ADME, organism-based, Canis lupus familiaris
Set-up: dose 1 mg/kg, route oral
Conditions: po
How it was run: as §1

Compound	Cmax
O=C(Cn1c(Cl)cnc(NCC(F)(F)c2cccc[n+]2[O-])c1=O)NCc1ccccc1-n1cncn1	860 nM

System: not listed separately
Assay: Oral bioavailability of compound in rat
Format: ADME, organism-based
Conditions: in vivo

Compound	bioavailability
Cc1nc(N)ccc1CNC(=O)Cn1c(C)cnc(NCCc2ccccc2)c1=O [L-375378]	42%

System: not listed separately
Assay: Oral bioavailability of compound in rhesus macaques
Format: ADME, organism-based, Macaca mulatta
Conditions: rhesus monkey, in vivo

Compound	bioavailability
Cc1nc(N)ccc1CNC(=O)Cn1c(C)cnc(NCCc2ccccc2)c1=O [L-375378]	60%

System: not listed separately
Assay: Half-life of compound in dog following p.o. administration of 1 mg/kg
Format: ADME, organism-based, Canis lupus familiaris
Set-up: dose 1 mg/kg, route oral
Conditions: in vivo, po
How it was run: as §1

Compound	half-life
O=C(Cn1c(Cl)cnc(NCC(F)(F)c2cccc[n+]2[O-])c1=O)NCc1ccccc1-n1cncn1	1.4 h

Species: Canis familiaris
Assay: Half life of compound in dog was determined
Format: ADME, organism-based, Canis lupus familiaris
Conditions: in vivo

Compound	T1/2
O=C(Cn1c(Cl)cnc(NCC(F)(F)c2ccccn2)c1=O)NCc1ncccc1F [DPOC-4088]	4.5 h

System: not listed separately
Assay: Half-life of compound in dog following p.o. administration of 0.95 mg/kg
Format: ADME, organism-based, Canis lupus familiaris
Set-up: dose 0.95 mg/kg, route oral
Conditions: in vivo, po
How it was run: as §1

Compound	half-life
O=C(Cn1ccnc(NCC(F)(F)c2ccccn2)c1=O)NCc1cc(Cl)ccc1-n1cnnn1	2 h

System: not listed separately
Assay: Ability to double the activated partial thromboplastin time (2x APTT) in human plasma
Format: functional
Conditions: not given

Compound	2x APTT
O=C(Cn1c(Cl)cnc(NCC(F)(F)c2cccc[n+]2[O-])c1=O)NCc1cc(Cl)ccc1-n1cnnn1	0.13 µM
O=C(Cn1c(Cl)cnc(NCC(F)(F)c2ccccn2)c1=O)NCc1ccccc1-n1cccn1	1.9 µM
O=C(Cn1ccnc(NCC(F)(F)c2ccccn2)c1=O)NCc1ccccc1-n1cncn1	2.06 µM
O=C(Cn1c(Cl)cnc(NCC(F)(F)c2cccc[n+]2[O-])c1=O)NCc1ccccc1-n1cnnn1	0.2 µM
O=C(Cn1c(Cl)cnc(NCC(F)(F)c2ccccn2)c1=O)NCc1ccccc1-c1cc[nH]n1	2.08 µM
Cc1ccc(NS(=O)(=O)Cc2ccccc2)c(=O)n1CC(=O)NCc1cc(Cl)ccc1-n1cncn1	0.36 µM
Cc1ccc(-n2cncn2)c(CNC(=O)CN2C=CN=C(NCC(F)(F)c3ccccn3)C2)c1	0.33 µM
O=C(Cn1ccnc(NCC(F)(F)c2cccc[n+]2[O-])c1=O)NCc1cc(Cl)ccc1-n1cnnn1	0.12 µM
O=C(Cn1ccnc(NCC(F)(F)c2ccccn2)c1=O)NCc1ccccc1-n1cnnn1	0.52 µM
N[C@H](Cc1ccccn1)C(=O)N1CCC[C@H]1CC(=O)NCc1cc(Cl)ccc1-n1cnnn1	0.2 µM
Cn1nnc(-c2ccccc2CNC(=O)Cn2c(Cl)cnc(NCC(F)(F)c3ccccn3)c2=O)n1	1.72 µM
O=C(Cn1c(Cl)cnc(NCC(F)(F)c2ccccn2)c1=O)NCc1ccccc1-c1ncc[nH]1	2.88 µM
O=C(Cn1c(Cl)cnc(NCC(F)(F)c2ccccn2)c1=O)NCc1ccccc1-c1c[nH]cn1	1.83 µM
O=C(Cn1c(Cl)cnc(NCC(F)(F)c2ccccn2)c1=O)NCc1ccccc1-n1cncn1	0.23 µM
Cc1ccc(NS(=O)(=O)Cc2ccccc2)c(=O)n1CC(=O)NCc1ccccc1-n1cnnn1	0.37 µM
O=C(Cn1c(Cl)cnc(NCC(F)(F)c2ccccn2)c1=O)NCc1cc(Cl)ccc1-n1cncn1	0.17 µM
O=C(Cn1c(Cl)cnc(NCC(F)(F)c2ccccn2)c1=O)NCc1ccccc1-c1csnn1	0.6 µM
O=C(Cn1c(Cl)cnc(NCC(F)(F)c2ccccn2)c1=O)NCc1ncccc1-n1cnnn1	0.25 µM

Compound	2x APTT
Cc1ccc(NS(=O)(=O)Cc2ccccc2)c(=O)n1CC(=O)NCc1ccccc1-n1cncn1	1.06 µM
O=C(Cn1c(Cl)cnc(NCC(F)(F)c2ccccn2)c1=O)NCc1cc(Cl)ccc1-n1cnnn1	0.18 µM
O=C(Cn1c(Cl)cnc(NCC(F)(F)c2ccccn2)c1=O)NCc1ccccc1	2.68 µM
O=C(Cn1c(Cl)cnc(NCC(F)(F)c2ccccn2)c1=O)NCc1ccccc1-n1cnnn1	0.22 µM
Cc1ccc(NS(=O)(=O)Cc2ccccc2)c(=O)n1CC(=O)NCc1cc(Cl)ccc1-n1cnnn1	0.23 µM
O=C(Cn1c(Cl)cnc(NCC(F)(F)c2ccccn2)c1=O)NCc1ncccc1-n1cncn1	0.33 µM
O=C(Cn1c(Cl)cnc(NCC(F)(F)c2cccc[n+]2[O-])c1=O)NCc1ccccc1-n1cncn1	0.29 µM
O=C(Cn1c(Cl)cnc(NCC(F)(F)c2ccccn2)c1=O)NCc1cccc(Cl)c1	0.79 µM
O=C(Cn1c(Cl)cnc(NCC(F)(F)c2cccc[n+]2[O-])c1=O)NCc1cc(Cl)ccc1-n1cncn1	0.2 µM
Cn1nnnc1-c1ccccc1CNC(=O)Cn1c(Cl)cnc(NCC(F)(F)c2ccccn2)c1=O	0.34 µM
O=C(Cn1c(Cl)cnc(NCC(F)(F)c2ccccn2)c1=O)NCc1ccccc1-n1ccnc1	1.29 µM
O=C(Cn1c(Cl)cnc(NCC(F)(F)c2ccccn2)c1=O)NCc1ccccc1-n1cnnc1	0.52 µM
O=C(Cn1ccnc(NCC(F)(F)c2cccc[n+]2[O-])c1=O)NCc1ccccc1-n1cnnn1	0.42 µM
O=C(Cn1ccnc(NCC(F)(F)c2cccc[n+]2[O-])c1=O)NCc1ccccc1-n1cncn1	0.98 µM
O=C(Cn1ccnc(NCC(F)(F)c2ccccn2)c1=O)NCc1cc(Cl)ccc1-n1cnnn1	0.2 µM
O=C(Cn1ccnc(NCC(F)(F)c2cccc[n+]2[O-])c1=O)NCc1cc(Cl)ccc1-n1cncn1	0.26 µM
N[C@H](Cc1ccccn1)C(=O)N1CCC[C@H]1CC(=O)NCc1ccccc1-n1cncn1	0.39 µM
N[C@H](Cc1ccccc1)C(=O)N1CCC[C@H]1CC(=O)NCc1cc(Cl)ccc1-n1cnnn1	0.23 µM

Target: Coagulation factor X (Homo sapiens, UniProt P00742)
Assay: Inhibitory potency of compound against human Coagulation factor Xa
Conditions: not given

Coagulation factor X, sequence (P00742 41-179 limits assumed): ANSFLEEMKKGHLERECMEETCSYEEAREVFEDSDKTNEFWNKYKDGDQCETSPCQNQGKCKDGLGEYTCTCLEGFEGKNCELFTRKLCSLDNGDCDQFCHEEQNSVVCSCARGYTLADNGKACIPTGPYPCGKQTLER
Coagulation factor X, sequence (P00742 235-488 limits assumed): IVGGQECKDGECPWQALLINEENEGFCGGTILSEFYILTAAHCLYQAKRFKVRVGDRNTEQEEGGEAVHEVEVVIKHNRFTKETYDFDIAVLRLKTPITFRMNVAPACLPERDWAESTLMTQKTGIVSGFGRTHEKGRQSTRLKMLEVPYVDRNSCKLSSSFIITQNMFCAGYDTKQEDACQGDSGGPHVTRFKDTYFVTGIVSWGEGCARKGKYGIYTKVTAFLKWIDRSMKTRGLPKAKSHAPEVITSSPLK

Compound	Ki
O=C(Cn1ccnc(NCC(F)(F)c2cccc[n+]2[O-])c1=O)NCc1cc(Cl)ccc1-n1cnnn1	5 nM
Cc1ccc(NS(=O)(=O)Cc2ccccc2)c(=O)n1CC(=O)NCc1cc(Cl)ccc1-n1cnnn1	11 nM
O=C(Cn1ccnc(NCC(F)(F)c2cccc[n+]2[O-])c1=O)NCc1ccccc1-n1cnnn1	370 nM
O=C(Cn1ccnc(NCC(F)(F)c2ccccn2)c1=O)NCc1cc(Cl)ccc1-n1cnnn1	10 nM

System: not listed separately
Assay: Maximum plasma concentration of compound in dog following p.o. administration of 0.5 mg/kg
Format: ADME, organism-based, Canis lupus familiaris
Set-up: dose 0.5 mg/kg, route oral
Conditions: po
How it was run: as §1

Compound	Cmax
O=C(Cn1c(Cl)cnc(NCC(F)(F)c2ccccn2)c1=O)NCc1ccccc1-n1cncn1	1130 nM

System: not listed separately
Assay: Half-life of compound in dog following p.o. administration of 0.5 mg/kg
Format: ADME, organism-based, Canis lupus familiaris
Set-up: dose 0.5 mg/kg, route oral
Conditions: in vivo, po
How it was run: as §1

Compound	half-life
O=C(Cn1c(Cl)cnc(NCC(F)(F)c2ccccn2)c1=O)NCc1ccccc1-n1cncn1	3.5 h

System: not listed separately
Assay: Oral bioavailability in dog
Format: ADME, organism-based, Canis lupus familiaris
Conditions: in vivo

Compound	bioavailability
N[C@@H](C(=O)N1CCC[C@H]1C(=O)NCc1cc(Cl)ccc1Cl)C(c1ccccc1)c1ccccc1	45%
Cc1nc(N)ccc1CNC(=O)Cn1c(C)cnc(NCCc2ccccc2)c1=O [L-375378]	91%

System: not listed separately
Assay: Maximum plasma concentration of compound in dog following p.o. administration of 0.95 mg/kg
Format: ADME, organism-based, Canis lupus familiaris
Set-up: dose 0.95 mg/kg, route oral
Conditions: po
How it was run: as §1

Compound	Cmax
O=C(Cn1ccnc(NCC(F)(F)c2ccccn2)c1=O)NCc1cc(Cl)ccc1-n1cnnn1	1310 nM

Target: Prothrombin (Homo sapiens, UniProt P00734)
Assay: Inhibitory potency against human thrombin
Conditions: not given

Compound	Ki
O=C(Cn1c(Cl)cnc(NCC(F)(F)c2ccccn2)c1=O)NCc1ccccc1-n1cccn1	6.9 nM
O=C(Cn1ccnc(NCC(F)(F)c2ccccn2)c1=O)NCc1ccccc1-n1cncn1	16 nM
O=C(Cn1c(Cl)cnc(NCC(F)(F)c2cccc[n+]2[O-])c1=O)NCc1ccccc1-n1cnnn1	0.05 nM
O=C(Cn1c(Cl)cnc(NCC(F)(F)c2ccccn2)c1=O)NCc1ccccc1-c1cc[nH]n1	5.6 nM
Cc1ccc(NS(=O)(=O)Cc2ccccc2)c(=O)n1CC(=O)NCc1cc(Cl)ccc1-n1cncn1	0.16 nM
Cc1ccc(-n2cncn2)c(CNC(=O)CN2C=CN=C(NCC(F)(F)c3ccccn3)C2)c1	0.24 nM
O=C(Cn1ccnc(NCC(F)(F)c2cccc[n+]2[O-])c1=O)NCc1cc(Cl)ccc1-n1cnnn1	0.013 nM
N[C@H](Cc1ccccc1)C(=O)N1CCC[C@H]1CC(=O)NCc1ccccc1-n1cncn1	1.06 nM
O=C(Cn1ccnc(NCC(F)(F)c2ccccn2)c1=O)NCc1ccccc1-n1cnnn1	2.7 nM
N[C@H](Cc1ccccn1)C(=O)N1CCC[C@H]1CC(=O)NCc1cc(Cl)ccc1-n1cnnn1	0.4 nM
Cn1nnc(-c2ccccc2CNC(=O)Cn2c(Cl)cnc(NCC(F)(F)c3ccccn3)c2=O)n1	5.8 nM
O=C(Cn1c(Cl)cnc(NCC(F)(F)c2ccccn2)c1=O)NCc1ccccc1-c1ncc[nH]1	7.2 nM
O=C(Cn1c(Cl)cnc(NCC(F)(F)c2ccccn2)c1=O)NCc1ccccc1-c1c[nH]cn1	4.2 nM
O=C(Cn1c(Cl)cnc(NCC(F)(F)c2ccccn2)c1=O)NCc1ccccc1-n1cncn1	0.45 nM
Cc1ccc(NS(=O)(=O)Cc2ccccc2)c(=O)n1CC(=O)NCc1ccccc1-n1cnnn1	1.4 nM
O=C(Cn1c(Cl)cnc(NCC(F)(F)c2ccccn2)c1=O)NCc1cc(Cl)ccc1-n1cncn1	< 0.01 nM
O=C(Cn1c(Cl)cnc(NCC(F)(F)c2ccccn2)c1=O)NCc1ccccc1-c1csnn1	0.84 nM
O=C(Cn1c(Cl)cnc(NCC(F)(F)c2ccccn2)c1=O)NCc1ncccc1-n1cnnn1	0.14 nM
Cc1ccc(NS(=O)(=O)Cc2ccccc2)c(=O)n1CC(=O)NCc1ccccc1-n1cncn1	7.3 nM

Compound	Ki
O=C(Cn1c(Cl)cnc(NCC(F)(F)c2ccccn2)c1=O)NCc1cc(Cl)ccc1-n1cnnn1	0.0015 nM
O=C(Cn1c(Cl)cnc(NCC(F)(F)c2ccccn2)c1=O)NCc1ccccc1	12 nM
O=C(Cn1c(Cl)cnc(NCC(F)(F)c2ccccn2)c1=O)NCc1ccccc1-n1cnnn1	0.096 nM
O=C(Cn1c(Cl)cnc(NCC(F)(F)c2ccccn2)c1=O)NCc1ccccc1-c1nnn[nH]1	940 nM
Cc1ccc(NS(=O)(=O)Cc2ccccc2)c(=O)n1CC(=O)NCc1cc(Cl)ccc1-n1cnnn1	0.018 nM
O=C(Cn1c(Cl)cnc(NCC(F)(F)c2ccccn2)c1=O)NCc1ncccc1-n1cncn1	0.66 nM
O=C(Cn1c(Cl)cnc(NCC(F)(F)c2cccc[n+]2[O-])c1=O)NCc1ccccc1-n1cncn1	0.21 nM
O=C(Cn1c(Cl)cnc(NCC(F)(F)c2ccccn2)c1=O)NCc1cccc(Cl)c1	0.44 nM
O=C(Cn1c(Cl)cnc(NCC(F)(F)c2cccc[n+]2[O-])c1=O)NCc1cc(Cl)ccc1-n1cncn1	< 0.01 nM
N[C@@H](C(=O)N1CCC[C@H]1C(=O)NCc1cc(Cl)ccc1Cl)C(c1ccccc1)c1ccccc1	3 nM
Cn1nnnc1-c1ccccc1CNC(=O)Cn1c(Cl)cnc(NCC(F)(F)c2ccccn2)c1=O	1.2 nM
O=C(Cn1c(Cl)cnc(NCC(F)(F)c2ccccn2)c1=O)NCc1ccccc1-n1ccnc1	6.3 nM
O=C(Cn1c(Cl)cnc(NCC(F)(F)c2ccccn2)c1=O)NCc1ccccc1-n1cnnc1	3.5 nM
O=C(Cn1ccnc(NCC(F)(F)c2cccc[n+]2[O-])c1=O)NCc1ccccc1-n1cnnn1	1.1 nM
O=C(Cn1ccnc(NCC(F)(F)c2cccc[n+]2[O-])c1=O)NCc1ccccc1-n1cncn1	7.2 nM
O=C(Cn1ccnc(NCC(F)(F)c2ccccn2)c1=O)NCc1cc(Cl)ccc1-n1cnnn1	0.033 nM
O=C(Cn1ccnc(NCC(F)(F)c2cccc[n+]2[O-])c1=O)NCc1cc(Cl)ccc1-n1cncn1	0.085 nM
N[C@H](Cc1ccccn1)C(=O)N1CCC[C@H]1CC(=O)NCc1ccccc1-n1cncn1	2 nM
N[C@H](Cc1ccccc1)C(=O)N1CCC[C@H]1CC(=O)NCc1cc(Cl)ccc1-n1cnnn1	0.33 nM

System: not listed separately
Assay: Maximum plasma concentration of compound in dog following p.o. administration of 0.9 mg/kg
Format: ADME, organism-based, Canis lupus familiaris
Set-up: dose 0.9 mg/kg, route oral
Conditions: po
How it was run: as §1

Compound	Cmax
Cc1ccc(-n2cncn2)c(CNC(=O)CN2C=CN=C(NCC(F)(F)c3ccccn3)C2)c1	1040 nM
